Results reported in ChEMBL document CHEMBL5376013, “Design, synthesis and biological evaluation of novel morpholinopyrimidine-5-carbonitrile derivatives as dual PI3K/mTOR inhibitors” (RSC Med Chem, 2024).
pIC50: −log10 of the molar value.

Legend:
SR [1] = experiment: Antiproliferative activity against human SR cells assessed as inhibition of cell growth; type: functional, cell-based
Outline: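 SR leukemia cells from ATCC were cultured in DMEM with 10% FBS, 10 ug/ml insulin and 1% penicillin-streptomycin. Reconstituted MTT was added at 10% of culture volume for 2–4 h. Formazan was dissolved in solubilization solution and read at 570 nm. Viability was calculated as treated A570 over untreated A570 ×100, with dose-response curves.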

[2] = Inhibition of PI3K (unknown origin); design: species or system Homo sapiens
Outline: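 ELISA kit PI3 kinase assay with LY294002 as reference. Inhibitor preincubated 10 min before PIP2 substrate in kinase reaction buffer (25 µl final), 1 h reaction. Product detected by competition with biotinylated PIP3 for GRP1, with SA-HRP and TMB colour.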

[3] = Cytotoxicity against human PCS-800-011 cells assessed as inhibition of cell growth by MTT assay; type: toxicity, cell-based
PC-3 = experiment: Antiproliferative activity against human PC-3 cells assessed as inhibition of cell growth by MTT assay; type: functional, cell-based
MCF7 = experiment: Antiproliferative activity against human MCF7 cells assessed as inhibition of cell growth by MTT assay; type: functional, cell-based
A549 = experiment: Antiproliferative activity against human A549 cells assessed as inhibition of cell growth by MTT assay; type: functional, cell-based
SR [4] = experiment: cells; settings: Homo sapiens
[5] = target: Serine/threonine-protein kinase mTOR (Homo sapiens, UniProt P42345); experiment: Inhibition of mTOR (unknown origin) incubated for 1 hr by ELISA analysis
Outline: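 Glutathione-coated plate loaded with mTOR substrate (1 h, room temperature). mTOR with compound in 2X kinase assay buffer, 30 min at 30 °C, then stop solution. Phospho-p70S6K-T389 detected by primary antibody, then HRP conjugate (1 h each), TMB, A450 with 540 or 595 nm reference.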

SMILES: COc1ccc(-c2nc(N/N=C/c3cccc(O)c3)nc(N3CCOCC3)c2C#N)cc1
- pIC50 (SR [1]): 4.87
- pIC50 [2]: 5.22

SMILES: COc1ccc(-c2nc(N/N=C/c3cccc(Br)c3)nc(N3CCOCC3)c2C#N)cc1
- pIC50 (SR [1]): 6.12
- pIC50 [2]: 5.22

SMILES: CN[C@@H]1C[C@H]2O[C@@](C)([C@@H]1OC)n1c3ccccc3c3c4c(c5c6ccccc6n2c5c31)C(=O)NC4 [STAUROSPORINE]
- pIC50 [3]: 4.74

SMILES: O=S1(=O)CCc2nc(N3N=C(c4ccc(F)cc4)C[C@@H]3c3ccc(Cl)c(Cl)c3)nc(N3CCOCC3)c2C1
- pIC50 (PC-3): 4.72
- pIC50 (MCF7): 4.51
- pIC50 (A549): 4.62

SMILES: COc1cccc2c1C(=O)c1c(O)c3c(c(O)c1C2=O)C[C@@](O)(C(=O)CO)C[C@@H]3O[C@H]1C[C@H](N)[C@H](O)[C@H](C)O1 [DOXORUBICIN]
- pIC50 (SR [4]): 6.23

SMILES: COc1ccc(-c2nc(N/N=C/c3ccc(O)c(OC)c3)nc(N3CCOCC3)c2C#N)cc1
- pIC50 (SR [1]): 5.36
- pIC50 [2]: 5.22

SMILES: CO[C@H]1C[C@@H]2CC[C@@H](C)[C@@](O)(O2)C(=O)C(=O)N2CCCC[C@H]2C(=O)O[C@H]([C@H](C)C[C@@H]2CC[C@@H](OCCO)[C@H](OC)C2)CC(=O)[C@H](C)/C=C(\C)[C@@H](O)[C@@H](OC)C(=O)[C@H](C)C[C@H](C)/C=C/C=C/C=C/1C [EVEROLIMUS]
- pIC50 [5]: 6.28

SMILES: O=c1[nH]cc(F)c(=O)[nH]1 [FLUOROURACIL]
- pIC50 (SR [4]): 5.13
